The text below walks through data of publication PMC11532418 (Scientific Reports, 2024).

Test [1] concerns the target T1, DPP4 enzyme (Homo sapiens, UniProt P27487). Briefly: biochemical. To be noted: read-out: % DPP4 Enzyme Inhibition, at 20 µM.
For another test, the system named is NIH/3T3. Description: MTT cytotoxic bioassay on normal cell line. To be noted: Mus musculus, NIH3T3, 72 h, read-out: IC50 ± SD. It is filed as cell-based. An outline of the steps:
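NIH/3T3 fibroblasts were grown in high-glucose DMEM with 10% FBS and 1% penicillin-streptomycin under humidified 5% CO2. 1.0 × 10^4 cells/well were precultured for 16 h, then exposed for 72 h in fresh medium (reference drug at 1–200 µM). MTT (0.50 mg/ml final) was added for 4 h, and formazan was dissolved in DMSO. A570 − A630 gave % viability. IC50 is mean ± SD of three independent experiments.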

Test [2] addresses T1, DPP4 enzyme. Description: Kinetic study of DPP4 inhibition. It is filed as biochemical. In outline: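 DPP4 inhibition kinetics with fluorogenic substrate H-Gly-Pro-AMC at different substrate-to-enzyme concentration ratios, test compound at four concentrations (0.5, 5, 25 and 50 µM). Double-reciprocal plots of 1/velocity vs 1/[substrate] fitted by weighted least squares, assuming velocity variance is a constant percentage of v. Lineweaver–Burk slopes were replotted against inhibitor concentration, and Ki was taken as the negative X-axis intercept.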

In general, inhibition refers to the drop in the measured response relative to a control, in per cent. In general, IC50 refers to the concentration that inhibits the measured activity by half. In general, Ki refers to a measure of affinity in units of concentration, obtained from inhibition or displacement.

T1 sequence (P27487 whole entry): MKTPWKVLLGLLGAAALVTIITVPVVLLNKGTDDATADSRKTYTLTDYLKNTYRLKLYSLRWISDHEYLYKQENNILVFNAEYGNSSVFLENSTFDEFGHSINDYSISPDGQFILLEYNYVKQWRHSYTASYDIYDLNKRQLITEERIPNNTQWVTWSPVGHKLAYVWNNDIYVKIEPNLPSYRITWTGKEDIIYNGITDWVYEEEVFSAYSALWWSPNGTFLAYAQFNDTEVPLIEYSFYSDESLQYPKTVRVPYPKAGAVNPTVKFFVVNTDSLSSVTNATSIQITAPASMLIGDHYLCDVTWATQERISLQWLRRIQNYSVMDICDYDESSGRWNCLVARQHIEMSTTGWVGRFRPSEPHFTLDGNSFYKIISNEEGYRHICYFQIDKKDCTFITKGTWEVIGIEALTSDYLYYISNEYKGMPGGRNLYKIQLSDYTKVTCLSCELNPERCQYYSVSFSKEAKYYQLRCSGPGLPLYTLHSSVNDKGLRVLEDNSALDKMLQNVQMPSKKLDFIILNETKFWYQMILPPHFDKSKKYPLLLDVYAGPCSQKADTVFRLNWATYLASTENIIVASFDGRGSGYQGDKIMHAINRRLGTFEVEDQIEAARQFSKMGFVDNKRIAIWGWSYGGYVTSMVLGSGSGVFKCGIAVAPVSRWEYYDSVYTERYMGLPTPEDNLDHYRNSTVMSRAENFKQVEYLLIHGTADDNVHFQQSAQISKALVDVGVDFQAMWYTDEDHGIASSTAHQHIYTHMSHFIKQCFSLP

As for `Cn1c(=O)cc(N2CCC(N)CC2)n(Cc2nc3ccc(Br)cc3c(=O)n2-c2ccc(Br)cc2)c1=O` [9j, 6-(4-Aminopiperidin-1-yl)-1-((6-bromo-3-(4-bromophenyl)-4-oxo-3,4-dihydroquinazolin-2-yl)methyl)-3-methylpyrimidine-2,4(1 H,3 H)-dione], at DPP4 enzyme [1], the inhibition at 20 µM was > 50%. The IC50 in the test on NIH/3T3 stood at 91 ± 1.98 µM. For `N[C@@H](CC(=O)N1CCn2c(nnc2C(F)(F)F)C1)Cc1cc(F)c(F)cc1F` [Sitagliptin, reference compound], the IC50 in the test on NIH/3T3 worked out at 111 ± 5.85 µM. As to `Cn1c(=O)cc(N2CCC(N)CC2)n(Cc2nc3ccc(Br)cc3c(=O)n2-c2cccc(Br)c2)c1=O` [9l, 6-(4-Aminopiperidin-1-yl)-1-((6-bromo-3-(3-bromophenyl)-4-oxo-3,4-dihydroquinazolin-2-yl)methyl)-3-methylpyrimidine-2,4(1 H,3 H)-dione], in the test on NIH/3T3, the IC50 amounted to 78.1 ± 2.95 µM. Consider `Cn1c(=O)cc(N2CCC(N)CC2)n(Cc2nc3ccccc3c(=O)n2-c2cccc(C(F)(F)F)c2)c1=O` [9e, 6-(4-Aminopiperidin-1-yl)-3-methyl-1-((4-oxo-3-(3-(trifluoromethyl)phenyl)-3,4-dihydroquinazolin-2-yl)methyl)pyrimidine-2,4(1 H,3 H)-dione], for which the IC50 in the test with NIH/3T3 worked out at 81.5 ± 5.94 µM. For the compound `Cc1ccc(-n2c(Cn3c(N4CCC(N)CC4)cc(=O)n(C)c3=O)nc3ccccc3c2=O)cc1` [9d, 6-(4-Aminopiperidin-1-yl)-3-methyl-1-((4-oxo-3-(p-tolyl)-3,4-dihydroquinazolin-2-yl)methyl)pyrimidine-2,4(1 H,3 H)-dione], in the test on NIH/3T3, the concentration for half-maximal inhibition (IC50) is 39.3 ± 1.05 µM.

As to `Cn1c(=O)cc(N2CCC(N)CC2)n(Cc2nc3ccc(Br)cc3c(=O)n2-c2ccc(F)cc2)c1=O` [9h, 6-(4-Aminopiperidin-1-yl)-1-((6-bromo-3-(4-fluorophenyl)-4-oxo-3,4-dihydroquinazolin-2-yl)methyl)-3-methylpyrimidine-2,4(1 H,3 H)-dione], the half-maximal inhibitory concentration (IC50) in the test on NIH/3T3 is 89.7 ± 3.76 µM. Take `Cn1c(=O)cc(N2CCC(N)CC2)n(Cc2nc3ccccc3c(=O)n2-c2ccc(F)cc2)c1=O` [9b, 6-(4-Aminopiperidin-1-yl)-1-((3-(4-fluorophenyl)-4-oxo-3,4-dihydroquinazolin-2-yl)methyl)-3-methylpyrimidine-2,4(1 H,3 H)-dione]: the IC50 in the test on NIH/3T3 turned out to be 62.9 ± 1.98 µM. Consider `Cn1c(=O)cc(N2CCC(N)CC2)n(Cc2nc3ccccc3c(=O)n2-c2ccccc2)c1=O` [9a, 6-(4-Aminopiperidin-1-yl)-3-methyl-1-((4-oxo-3-phenyl-3,4-dihydroquinazolin-2-yl)methyl)pyrimidine-2,4(1 H,3 H)-dione], for which the IC50 in the test with NIH/3T3 stood at 88.1 ± 3.22 µM. Take `Cn1c(=O)cc(N2CCC(N)CC2)n(Cc2nc3ccc(Br)cc3c(=O)n2-c2cccc(F)c2)c1=O` [9k, 6-(4-Aminopiperidin-1-yl)-1-((6-bromo-3-(3-fluorophenyl)-4-oxo-3,4-dihydroquinazolin-2-yl)methyl)-3-methylpyrimidine-2,4(1 H,3 H)-dione]: the IC50 in the test with NIH/3T3 was 68.4 ± 3.01 µM. For the compound `Cn1c(=O)cc(N2CCC(N)CC2)n(Cc2nc3ccc(Br)cc3c(=O)n2-c2ccc(Cl)cc2)c1=O` [9i, 6-(4-Aminopiperidin-1-yl)-1-((6-bromo-3-(4-chlorophenyl)-4-oxo-3,4-dihydroquinazolin-2-yl)methyl)-3-methylpyrimidine-2,4(1 H,3 H)-dione], the IC50 with NIH/3T3 came to 76.9 ± 2.58 µM. Moreover, affinity at DPP4 enzyme [2] was put at a Ki of 12 µM. Also, the type of inhibition result at DPP4 enzyme [2] (Lineweaver-Burk plot) is given as “competitive”. Regarding `Cn1c(=O)cc(N2CCC(N)CC2)n(Cc2nc3ccccc3c(=O)n2-c2ccc(Cl)cc2)c1=O` [9c, 6-(4-Aminopiperidin-1-yl)-1-((3-(4-chlorophenyl)-4-oxo-3,4-dihydroquinazolin-2-yl)methyl)-3-methylpyrimidine-2,4(1 H,3 H)-dione], the inhibition at 20 µM on DPP4 enzyme [1] is > 50%. In the test on NIH/3T3, the IC50 was 72.2 ± 3.91 µM. `Cn1c(=O)cc(N2CCC(N)CC2)n(Cc2nc3ccc(Br)cc3c(=O)n2-c2ccccc2)c1=O` [9g, 6-(4-Aminopiperidin-1-yl)-1-((6-bromo-4-oxo-3-phenyl-3,4-dihydroquinazolin-2-yl)methyl)-3-methylpyrimidine-2,4(1 H,3 H)-dione]: the half-maximal inhibitory concentration (IC50) with NIH/3T3 was 102 ± 4.05 µM. On to `Cn1c(=O)cc(N2CCC(N)CC2)n(Cc2nc3ccccc3c(=O)n2-c2ccc(F)c(Cl)c2)c1=O` [9f, 6-(4-Aminopiperidin-1-yl)-1-((3-(3-chloro-4-fluorophenyl)-4-oxo-3,4-dihydroquinazolin-2-yl)methyl)-3-methylpyrimidine-2,4(1 H,3 H)-dione], for which the IC50 in the test on NIH/3T3 amounted to 43.4 ± 1.02 µM.
